From ChEMBL document CHEMBL1255195, “Synthesis and biological activity of pyrido[3',2':4,5]thieno[3,2-d]pyrimidines as phosphodiesterase type 4 inhibitors” (J Med Chem, 2010)
pIC50: −log10 of the molar value.

Key:
Blood = assay: Antiinflammatory activity against LPS-induced TNFalpha production in human whole blood by ELISA; assay type: functional, tissue-based
How it was run: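 Human whole blood preincubated at 37 °C for 10 min with LPS at final 1 μg/mL; inhibitors in 100% DMSO added at increasing concentrations, blood (LPS-free for controls) incubated 24 h at 37 °C under agitation. Reaction stopped on ice with PBS and centrifugation; serum TNFα measured by sandwich ELISA, TMB substrate, 450 nm. Experiments run 2-3 times, duplicates averaged, given as pg/mL.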

[1] = biological target: 3',5'-cyclic-AMP phosphodiesterase 4A (Homo sapiens, UniProt P27815); assay: Inhibition of PDE4A4 expressed in yeast
[2] = biological target: 3',5'-cyclic-AMP phosphodiesterase 4B (Homo sapiens, UniProt Q07343); assay: Inhibition of PDE4B1 expressed in yeast
How it was run: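 Human recombinant PDE4A4, PDE4B1 or PDE4D3 made in galactose-induced […]; dialysed extracts (~4 μg protein) used. Hydrolysis of 15 nM [3H]-cAMP in 50 mM Tris pH 7.5, 8.3 mM MgCl2, 1.7 mM EGTA, final DMSO 5%, 60 min at room temperature. Reaction stopped with SPA beads, then scintillation counted. Compounds tested 10 μM to 10 pM in duplicate; IC50 calculated.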

[3] = biological target: 3',5'-cyclic-AMP phosphodiesterase 4D (Homo sapiens, UniProt Q08499); assay: Inhibition of PDE4D3 expressed in yeast
[4] = Apparent permeability from apical to basolateral side of human Caco-2 cells; assay type: ADME, cell-based
How it was run: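 Caco-2 cells seeded at 500 000 cells/well on collagen-coated PET membranes (1 μm pores), differentiated and used six days post-seeding. Compound applied in HBSS with 10 mM Hepes and 25 mM glucose, pH 7.4, at most 1% DMSO, on the apical side. Samples taken after 3 h and analysed by HPLC-UV. [3H]mannitol 115 nM served as integrity control.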

Chain of 3',5'-cyclic-AMP phosphodiesterase 4A (P27815 whole entry): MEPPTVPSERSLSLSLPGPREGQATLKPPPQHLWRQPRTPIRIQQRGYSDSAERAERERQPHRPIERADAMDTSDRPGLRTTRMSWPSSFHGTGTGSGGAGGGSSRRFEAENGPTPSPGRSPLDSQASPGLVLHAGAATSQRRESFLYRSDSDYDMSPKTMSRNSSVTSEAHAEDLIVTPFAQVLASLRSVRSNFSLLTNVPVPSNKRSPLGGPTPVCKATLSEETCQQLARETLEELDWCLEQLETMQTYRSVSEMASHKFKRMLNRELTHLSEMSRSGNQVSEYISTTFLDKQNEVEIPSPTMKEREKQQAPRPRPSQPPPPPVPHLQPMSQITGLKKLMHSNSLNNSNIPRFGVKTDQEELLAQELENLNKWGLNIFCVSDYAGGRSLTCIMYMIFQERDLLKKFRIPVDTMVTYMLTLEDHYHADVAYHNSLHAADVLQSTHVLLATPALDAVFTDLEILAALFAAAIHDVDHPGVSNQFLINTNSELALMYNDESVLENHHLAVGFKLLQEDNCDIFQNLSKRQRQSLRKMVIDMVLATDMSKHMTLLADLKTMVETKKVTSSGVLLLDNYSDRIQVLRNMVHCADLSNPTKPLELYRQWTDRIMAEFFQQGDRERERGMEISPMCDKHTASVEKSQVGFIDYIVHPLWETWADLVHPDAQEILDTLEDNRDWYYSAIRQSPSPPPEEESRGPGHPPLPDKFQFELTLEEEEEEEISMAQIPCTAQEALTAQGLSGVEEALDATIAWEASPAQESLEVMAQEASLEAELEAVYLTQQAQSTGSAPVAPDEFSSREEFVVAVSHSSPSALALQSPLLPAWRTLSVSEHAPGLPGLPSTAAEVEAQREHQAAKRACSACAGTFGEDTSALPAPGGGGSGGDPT
Chain of 3',5'-cyclic-AMP phosphodiesterase 4B (Q07343 whole entry): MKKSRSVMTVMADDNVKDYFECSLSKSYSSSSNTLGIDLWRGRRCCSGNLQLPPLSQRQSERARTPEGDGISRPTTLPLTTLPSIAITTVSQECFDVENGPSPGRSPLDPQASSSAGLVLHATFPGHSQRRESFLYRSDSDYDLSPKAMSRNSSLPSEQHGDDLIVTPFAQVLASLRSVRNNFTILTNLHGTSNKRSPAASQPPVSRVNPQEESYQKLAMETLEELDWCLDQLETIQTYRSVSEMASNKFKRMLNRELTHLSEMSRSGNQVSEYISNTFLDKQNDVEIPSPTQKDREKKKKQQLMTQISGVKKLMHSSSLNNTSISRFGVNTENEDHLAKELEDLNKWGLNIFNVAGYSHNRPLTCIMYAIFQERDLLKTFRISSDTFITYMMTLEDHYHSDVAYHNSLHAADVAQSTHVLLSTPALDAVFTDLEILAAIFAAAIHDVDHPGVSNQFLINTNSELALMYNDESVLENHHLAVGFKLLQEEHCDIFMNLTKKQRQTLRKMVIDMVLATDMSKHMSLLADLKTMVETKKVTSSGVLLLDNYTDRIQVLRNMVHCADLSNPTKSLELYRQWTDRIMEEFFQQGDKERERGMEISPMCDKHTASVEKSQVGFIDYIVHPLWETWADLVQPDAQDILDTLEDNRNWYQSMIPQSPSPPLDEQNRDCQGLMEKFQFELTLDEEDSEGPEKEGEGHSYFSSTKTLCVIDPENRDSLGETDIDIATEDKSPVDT
Chain of 3',5'-cyclic-AMP phosphodiesterase 4D (Q08499 whole entry): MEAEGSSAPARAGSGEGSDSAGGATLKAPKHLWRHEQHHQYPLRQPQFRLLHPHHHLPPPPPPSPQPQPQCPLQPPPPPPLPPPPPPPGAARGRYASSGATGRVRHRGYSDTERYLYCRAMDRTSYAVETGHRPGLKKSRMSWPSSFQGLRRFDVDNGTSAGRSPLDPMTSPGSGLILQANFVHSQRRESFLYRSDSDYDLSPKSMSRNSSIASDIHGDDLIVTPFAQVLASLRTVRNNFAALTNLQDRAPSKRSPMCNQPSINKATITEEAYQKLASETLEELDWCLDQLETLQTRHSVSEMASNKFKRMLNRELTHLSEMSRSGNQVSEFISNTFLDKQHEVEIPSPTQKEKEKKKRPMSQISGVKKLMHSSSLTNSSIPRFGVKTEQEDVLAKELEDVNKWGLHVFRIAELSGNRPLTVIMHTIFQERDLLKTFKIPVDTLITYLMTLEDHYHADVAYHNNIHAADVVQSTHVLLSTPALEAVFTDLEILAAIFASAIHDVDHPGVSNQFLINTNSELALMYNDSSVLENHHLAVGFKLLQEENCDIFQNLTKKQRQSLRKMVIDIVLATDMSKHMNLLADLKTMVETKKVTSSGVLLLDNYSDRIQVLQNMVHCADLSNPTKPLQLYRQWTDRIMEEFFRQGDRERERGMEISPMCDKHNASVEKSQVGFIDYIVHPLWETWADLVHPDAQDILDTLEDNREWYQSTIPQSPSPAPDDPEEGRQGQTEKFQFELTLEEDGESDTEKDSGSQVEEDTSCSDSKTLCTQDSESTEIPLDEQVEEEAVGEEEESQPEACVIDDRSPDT

Structure (SMILES) | pIC50 (Blood) | pIC50 [1] | pIC50 [2] | pIC50 [3] | Papp A→B [4] [×10⁻⁶ cm/s]
CC1(C)CCc2c(N3CCOCC3)nc3sc4c(N(CCO)CCN5CCOCC5)ncnc4c3c2C1 | 6.49 | 8.19 | 8.55 | 8.74 | –
CC1(C)Cc2c(c(N3CCOCC3)nc3sc4c(N(CCN5CCOCC5)Cc5cccnc5)ncnc4c23)CO1 | 6.40 | 8.30 | 8.35 | 7.72 | –
CC1(C)CCc2c(-c3ccco3)nc3sc4c(NCCN5CCOCC5)ncnc4c3c2C1 | 5.96 | 8.27 | 8.42 | 8.10 | –
CC1(C)CCc2c(-c3ccoc3)nc3sc4c(NCCN5CCOCC5)ncnc4c3c2C1 | 5.91 | 8.05 | 8.54 | 8.51 | –
CC1(C)Cc2c(c(N3CCOCC3)nc3sc4c(NCCN5CCCCC5)ncnc4c23)CO1 | – | – | 6.55 | – | –
CC1(C)Cc2c(c(N3CCOCC3)nc3sc4c(NCCCN5CCCC5=O)ncnc4c23)CO1 | – | – | 6.78 | – | –
CC1(C)CCc2c(N3CCOCC3)nc3sc4c(NCCCN5CCCC5=O)ncnc4c3c2C1 | 5.67 | 7.74 | 7.68 | 7.21 | –
CC1(C)Cc2c(c(N3CCOCC3)nc3sc4c(NCc5cccnc5)ncnc4c23)CO1 | 6.19 | 7.32 | 8.24 | 7.28 | –
CC1(C)CCc2c(N3CCOCC3)nc3sc4c(NCc5cccnc5)ncnc4c3c2C1 | 6.42 | 8.35 | 8.44 | 7.49 | –
CC1(C)Cc2c(c(N3CCOCC3)nc3sc4c(NCc5ccncc5)ncnc4c23)CO1 | 5.99 | 7.01 | 7.66 | 6.89 | –
CC1(C)CCc2c(N3CCOCC3)nc3sc4c(NCc5ccncc5)ncnc4c3c2C1 | 5.69 | 7.72 | 7.96 | 7.89 | –
COc1ccccc1CNc1ncnc2c1sc1nc(N3CCOCC3)c3c(c12)CC(C)(C)OC3 | 5.92 | 7.17 | 7.40 | 6.92 | –
COc1ccccc1CNc1ncnc2c1sc1nc(N3CCOCC3)c3c(c12)CC(C)(C)CC3 | – | – | 6.67 | – | –
CC1(C)Cc2c(c(N3CCOCC3)nc3sc4c(N(CCO)CCN5CCOCC5)ncnc4c23)CO1 | 6.27 | 7.64 | 7.89 | 7.41 | –
CC1(C)Cc2c(c(N3CCOCC3)nc3sc4c(NCCN5CCOCC5)ncnc4c23)CO1 | 6.63 | 7.20 | 7.59 | 6.22 | –
CC1(C)CCc2c(N3CCOCC3)nc3sc4c(NCCN5CCOCC5)ncnc4c3c2C1 | 5.86 | 7.13 | 8.54 | 8.34 | –

Structure (SMILES) | pIC50 (Blood) | pIC50 [1] | pIC50 [2] | pIC50 [3] | Papp A→B [4] [×10⁻⁶ cm/s]
c1nc(NCCN2CCOCC2)c2sc3nc(N4CCOCC4)c4c(c3c2n1)CCOC4 | – | – | 5.75 | – | –
CN1Cc2c(N3CCOCC3)nc3sc4c(NCCN5CCOCC5)ncnc4c3c2CC1(C)C | 5.49 | – | 5.43 | – | –
CCC1(C)Cc2c(c(N3CCOCC3)nc3sc4c(NCCN5CCOCC5)ncnc4c23)CO1 (stereo not given) | 5.69 | – | 7.05 | – | –
CC1(C)Cc2c(N3CCOCC3)nc3sc4c(NCCN5CCOCC5)ncnc4c3c2C1 | – | – | 6.48 | – | –
CC1(C)CCc2c(N3CCOCC3)nc3sc4c(NCCN5CCOCC5)ncnc4c3c21 | – | – | 6.56 | – | –
CC1(C)CCc2c(N3CCCC3)nc3sc4c(NCCN5CCOCC5)ncnc4c3c2C1 | 6.18 | 7.37 | 8.09 | 7.96 | –
CN1CCN(c2nc3sc4c(NCCN5CCOCC5)ncnc4c3c3c2COC(C)(C)C3)CC1 | – | – | 5.92 | – | –
CN1CCN(c2nc3sc4c(NCCN5CCOCC5)ncnc4c3c3c2CCC(C)(C)C3)CC1 | – | – | 7.02 | – | –
CN(Cc1ccccc1)c1nc2sc3c(NCCN4CCOCC4)ncnc3c2c2c1CCC(C)(C)C2 | – | – | 6.06 | – | –
CNc1nc2sc3c(NCCN4CCOCC4)ncnc3c2c2c1COC(C)(C)C2 | – | – | 7.29 | – | –
CNc1nc2sc3c(NCCN4CCOCC4)ncnc3c2c2c1CCC(C)(C)C2 | 6.63 | 7.74 | 8.00 | 8.38 | 13.7
CN(C)c1nc2sc3c(NCCN4CCOCC4)ncnc3c2c2c1COC(C)(C)C2 | 6.58 | 7.70 | 7.35 | 7.60 | 21.9
Cc1nc2sc3c(NCCN4CCOCC4)ncnc3c2c2c1CCC(C)(C)C2 | 6.04 | 7.01 | 7.43 | 7.47 | –
CC(C)Cc1nc2sc3c(NCCN4CCOCC4)ncnc3c2c2c1CCC(C)(C)C2 | 5.89 | 8.17 | 8.14 | 7.41 | 0.4
COc1ccc(C2CNC(=O)C2)cc1OC1CCCC1 (stereo not given) [ROLIPRAM] | 5.83 | – | – | – | –
